Reference: ChEMBL document CHEMBL1138395, “Adamantane sulfone and sulfonamide 11-beta-HSD1 Inhibitors” (Bioorg Med Chem Lett, 2007)
Values belong to the compound of their own block, whether it stands above or below them.

Legend:
[1] = target: T1, 11-beta-hydroxysteroid dehydrogenase 1 (Homo sapiens, UniProt P28845); test: Inhibition of human HSD1 expressed in HEK cells; assay type: cell-based, HEK293
[2] = target: T2, 11-beta-hydroxysteroid dehydrogenase type 2 (Homo sapiens, UniProt P80365); test: Inhibition of human HSD2 assessed as interconversion of cortisone to cortisol
T2 sequence (P80365 whole entry): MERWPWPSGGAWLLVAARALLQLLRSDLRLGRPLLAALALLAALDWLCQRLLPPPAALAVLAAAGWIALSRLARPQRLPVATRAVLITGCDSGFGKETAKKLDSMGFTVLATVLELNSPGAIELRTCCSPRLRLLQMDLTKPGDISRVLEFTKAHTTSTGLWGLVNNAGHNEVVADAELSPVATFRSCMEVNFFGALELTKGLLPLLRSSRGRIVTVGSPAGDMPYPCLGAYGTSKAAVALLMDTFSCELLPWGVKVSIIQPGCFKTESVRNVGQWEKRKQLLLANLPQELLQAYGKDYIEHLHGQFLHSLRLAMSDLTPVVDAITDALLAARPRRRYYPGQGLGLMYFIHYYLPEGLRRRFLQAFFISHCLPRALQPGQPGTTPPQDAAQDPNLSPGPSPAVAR

[3] = target: T1, 11-beta-hydroxysteroid dehydrogenase 1; test: Inhibition of human HSD1 assessed as interconversion of cortisone to cortisol
[4] = target: T3, 11-beta-hydroxysteroid dehydrogenase type 2 (Mus musculus, UniProt P51661); test: Inhibition of mouse HSD2 assessed as interconversion of cortisone to cortisol
T3 sequence (P51661 whole entry): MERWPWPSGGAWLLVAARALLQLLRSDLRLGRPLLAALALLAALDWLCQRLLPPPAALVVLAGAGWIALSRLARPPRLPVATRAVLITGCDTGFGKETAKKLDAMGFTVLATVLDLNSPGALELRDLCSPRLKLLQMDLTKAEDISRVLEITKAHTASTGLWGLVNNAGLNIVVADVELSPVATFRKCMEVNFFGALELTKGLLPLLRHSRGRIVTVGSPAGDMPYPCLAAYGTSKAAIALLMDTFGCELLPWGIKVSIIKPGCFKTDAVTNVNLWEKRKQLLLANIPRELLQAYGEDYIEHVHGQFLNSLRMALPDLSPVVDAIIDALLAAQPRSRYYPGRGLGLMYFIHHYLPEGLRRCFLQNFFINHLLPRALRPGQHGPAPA
In short: (§1)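 Enzyme inhibition measured as blocking the interconversion between cortisone and cortisol by mouse HSD1 (reported as Ki) or mouse HSD2 (reported as IC50); values are means of at least two experiments.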

[5] = target: 11-beta-hydroxysteroid dehydrogenase 1 (Mus musculus, UniProt P50172); test: Inhibition of mouse HSD1 assessed as interconversion of cortisone to cortisol; in short: as §1
[6] = Metabolic stability in mouse liver microsomes assessed as compound remaining after 30 mins; assay type: ADME, Microsome; details: read-out: Stability
In short: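 Test compound incubated with mouse liver microsomes for 30 min; percent of parent compound remaining afterward reported.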

Mus musculus [7] = test: Ex vivo inhibition of brain 11-beta-HSD1 in DIO mouse at 30 mg/kg, po after 16 hrs; assay type: functional
In short: (§2)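 DIO mice dosed orally at 30 mpk; animals killed 1, 7 and 16 h after the dose and liver, fat and brain taken. Ex vivo 11-β-HSD1 activity (cortisol levels) in tissue was measured and percent inhibition expressed relative to vehicle-dosed animals; means from two animals per point.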

[8] = Half life in monkey at 2.5 mg/kg, iv; assay type: ADME, organism-based, Macaca mulatta; set-up: dose 2.5 mg/kg, route intravenous; details: rhesus monkey, in vivo
Mus musculus [9] = test: Ex vivo inhibition of fat 11-beta-HSD1 in DIO mouse at 30 mg/kg, po after 16 hrs; assay type: functional; in short: as §2
[10] = Volume of distribution at terminal phase in monkey at 2.5 mg/kg; assay type: ADME, organism-based, Macaca mulatta; set-up: dose 2.5 mg/kg; details: rhesus monkey, in vivo, read-out: Vbeta
Mus musculus [11] = test: Ex vivo inhibition of brain 11-beta-HSD1 in DIO mouse at 30 mg/kg, po after 1 hr; assay type: functional; in short: as §2
[12] = Metabolic stability in monkey hepatocytes assessed as intrinsic clearance; assay type: ADME, cell-based, Macaca mulatta, Liver, Hepatocyte; details: rhesus monkey
In short: (§3)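 Intrinsic clearance (L/h/kg) determined from incubations with liver microsomes (mouse, monkey, human) or hepatocytes (mouse, monkey); values are means of three experiments.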

[13] = AUC in monkey at 2.5 mg/kg, po; assay type: ADME, organism-based, Macaca mulatta; set-up: dose 2.5 mg/kg, route oral; details: rhesus monkey, plasma
[14] = Oral bioavailability in monkey at 2.5 mg/kg; assay type: ADME, organism-based, Macaca mulatta; details: rhesus monkey, in vivo
[15] = Metabolic stability in human liver microsomes assessed as intrinsic clearance; assay type: ADME, Microsome; in short: as §3
[16] = Metabolic stability in monkey liver microsomes assessed as intrinsic clearance; assay type: ADME, Macaca mulatta, Microsome; details: rhesus monkey; in short: as §3
Mus musculus [17] = test: Ex vivo inhibition of liver 11-beta-HSD1 in DIO mouse at 30 mg/kg, po after 16 hrs; assay type: functional; in short: as §2
[18] = Metabolic stability in mouse liver microsomes assessed as intrinsic clearance; assay type: ADME, Microsome; in short: as §3
[19] = Metabolic stability in mouse hepatocytes assessed as intrinsic clearance; assay type: ADME, cell-based, Liver, Hepatocyte; in short: as §3
[20] = Volume of distribution at steady state in monkey at 2.5 mg/kg; assay type: ADME, organism-based, Macaca mulatta; set-up: dose 2.5 mg/kg; details: rhesus monkey, in vivo, read-out: Vdss
[21] = Plasma clearance in monkey at 2.5 mg/kg, iv; assay type: ADME, organism-based, Macaca mulatta; set-up: dose 2.5 mg/kg, route intravenous; details: rhesus monkey
[22] = Plasma clearance in mouse at 10 mg/kg, iv; assay type: ADME, organism-based; set-up: dose 10 mg/kg, route intravenous
Mus musculus [23] = test: Ex vivo inhibition of liver 11-beta-HSD1 in DIO mouse at 30 mg/kg, po after 7 hrs; assay type: functional; in short: as §2
Mus musculus [24] = test: Ex vivo inhibition of fat 11-beta-HSD1 in DIO mouse at 30 mg/kg, po after 1 hr; assay type: functional; in short: as §2
[25] = Volume of distribution at steady state in mouse at 10 mg/kg; assay type: ADME, organism-based; set-up: dose 10 mg/kg; details: in vivo, read-out: Vdss
Mus musculus [26] = test: Ex vivo inhibition of liver 11-beta-HSD1 in DIO mouse at 30 mg/kg, po after 1 hr; assay type: functional; in short: as §2
[27] = Oral bioavailability in mouse at 10 mg/kg; assay type: ADME, organism-based; details: in vivo
[28] = AUC in mouse at 10 mg/kg, po; assay type: ADME, organism-based; set-up: dose 10 mg/kg, route oral; details: plasma
Mus musculus [29] = test: Ex vivo inhibition of brain 11-beta-HSD1 in DIO mouse at 30 mg/kg, po after 7 hrs; assay type: functional; in short: as §2
[30] = Half life in mouse at 10 mg/kg, iv; assay type: ADME, organism-based; set-up: dose 10 mg/kg, route intravenous; details: in vivo
Mus musculus [31] = test: Ex vivo inhibition of fat 11-beta-HSD1 in DIO mouse at 30 mg/kg, po after 7 hrs; assay type: functional; in short: as §2
[32] = Volume of distribution at terminal phase in mouse at 10 mg/kg; assay type: ADME, organism-based; set-up: dose 10 mg/kg; details: in vivo, read-out: Vbeta

Chain of 11-beta-hydroxysteroid dehydrogenase 1 (Mus musculus, UniProt P50172) (P50172 whole entry): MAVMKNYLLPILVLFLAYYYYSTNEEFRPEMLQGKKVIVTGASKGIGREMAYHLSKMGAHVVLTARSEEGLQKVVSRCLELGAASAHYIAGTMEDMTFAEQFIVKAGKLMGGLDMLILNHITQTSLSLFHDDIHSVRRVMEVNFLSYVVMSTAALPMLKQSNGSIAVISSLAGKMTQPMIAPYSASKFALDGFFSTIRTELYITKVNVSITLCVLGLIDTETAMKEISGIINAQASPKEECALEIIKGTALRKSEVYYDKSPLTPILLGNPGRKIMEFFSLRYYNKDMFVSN
T1 sequence (P28845 whole entry): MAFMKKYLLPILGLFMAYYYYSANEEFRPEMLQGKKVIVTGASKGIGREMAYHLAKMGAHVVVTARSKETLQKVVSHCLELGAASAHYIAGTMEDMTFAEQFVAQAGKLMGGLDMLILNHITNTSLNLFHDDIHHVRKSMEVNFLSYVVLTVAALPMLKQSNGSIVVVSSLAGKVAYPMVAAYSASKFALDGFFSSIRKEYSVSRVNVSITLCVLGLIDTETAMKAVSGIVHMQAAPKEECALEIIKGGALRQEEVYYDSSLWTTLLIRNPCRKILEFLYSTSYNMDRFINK

- IC50 [1]: 83 nM
- IC50 [2]: 5500 nM
- Ki [3]: 4 nM
- IC50 [4]: > 100000 nM
- Ki [5]: 2 nM
- remaining at 0.5 h [6]: 36%
Compound: CC(C)(Oc1ccccc1Cl)C(=O)N[C@H]1C2CC3CC1C[C@](S(N)(=O)=O)(C3)C2

- IC50 [1]: 500 nM
- IC50 [2]: 15000 nM
- Ki [3]: 110 nM
- IC50 [4]: 87000 nM
- Ki [5]: 38 nM
- remaining at 0.5 h [6]: < 1%
Compound: CC(C)(Oc1ccc(F)cc1Cl)C(=O)N[C@H]1C2CC3CC1C[C@](S(=O)(=O)CCCN1CCOCC1)(C3)C2

- IC50 [1]: 690 nM
- IC50 [2]: > 100000 nM
- Ki [3]: 20 nM
- IC50 [4]: > 100000 nM
- Ki [5]: 7 nM
Compound: COc1cc(F)ccc1OC(C)(C)C(=O)N[C@H]1C2CC3CC1C[C@](S(C)(=O)=O)(C3)C2

- half-life [8]: 5.1 h
- Vd [10]: 3.1 L/kg
- CLint scaled [12]: 1.67 mL/min/kg
- AUC [13]: 6810 ng·h/mL
- bioavailability [14]: 109%
- CLint scaled [15]: 26.7 mL/min/kg
- CLint scaled [16]: 25 mL/min/kg
- CLint scaled [18]: 100 mL/min/kg
- CLint scaled [19]: 3.33 mL/min/kg
- Vd [20]: 2.7 L/kg
- clearance [21]: 6.67 mL/min/kg
- clearance [22]: 18.3 mL/min/kg
- Vd [25]: 1.5 L/kg
- IC50 [4]: > 100000 nM
- Ki [5]: 4 nM
- bioavailability [27]: 100%
- AUC [28]: 8900 ng·h/mL
- half-life [30]: 1 h
- remaining at 0.5 h [6]: 57%
- Vd [32]: 1.7 L/kg
Compound: CC(C)(Oc1ccc(F)cc1Cl)C(=O)N[C@H]1C2CC3CC1C[C@](S(C)(=O)=O)(C3)C2
- inhibition in vivo at 30 mg/kg (Mus musculus [7]): 77%
- inhibition in vivo at 30 mg/kg (Mus musculus [9]): 86%
- inhibition in vivo at 30 mg/kg (Mus musculus [11]): 90%
- inhibition in vivo at 30 mg/kg (Mus musculus [17]): 89%
- inhibition in vivo at 30 mg/kg (Mus musculus [23]): 95%
- inhibition in vivo at 30 mg/kg (Mus musculus [24]): 87%
- inhibition in vivo at 30 mg/kg (Mus musculus [26]): 95%
- inhibition in vivo at 30 mg/kg (Mus musculus [29]): 90%
- inhibition in vivo at 30 mg/kg (Mus musculus [31]): 93%

- IC50 [4]: > 100000 nM
- Ki [5]: 7 nM
Compound: CCS(=O)(=O)[C@]12CC3CC(C1)[C@@H](NC(=O)C(C)(C)Oc1ccc(F)cc1Cl)C(C3)C2

- IC50 [1]: 300 nM
- IC50 [2]: 3300 nM
- Ki [3]: 8 nM
- IC50 [4]: > 100000 nM
- Ki [5]: 4 nM
- remaining at 0.5 h [6]: 59%
Compound: CC(C)(Oc1ccc(F)cc1Cl)C(=O)N[C@H]1C2CC3CC1C[C@](S(=O)(=O)CC(N)=O)(C3)C2

- IC50 [4]: > 100000 nM
- Ki [5]: 10 nM
- remaining at 0.5 h [6]: 7%
Compound: CC(C)(Oc1cccc(Cl)c1)C(=O)N[C@H]1C2CC3CC1C[C@](S(C)(=O)=O)(C3)C2

- IC50 [4]: > 100000 nM
- Ki [5]: 8 nM
- remaining at 0.5 h [6]: 70%
Compound: CC(C)(Oc1ccc(Cl)cc1)C(=O)N[C@H]1C2CC3CC1C[C@](S(C)(=O)=O)(C3)C2

- IC50 [4]: > 100000 nM
- Ki [5]: 8 nM
- remaining at 0.5 h [6]: 63%
Compound: CC(C)(Oc1ccc(Cl)cc1F)C(=O)N[C@H]1C2CC3CC1C[C@](S(C)(=O)=O)(C3)C2

- IC50 [4]: > 100000 nM
- Ki [5]: 13 nM
- remaining at 0.5 h [6]: 62%
Compound: CC(C)(Oc1ccccc1)C(=O)N[C@H]1C2CC3CC1C[C@](S(N)(=O)=O)(C3)C2
